# ChEMBL document CHEMBL1772946, “Identification and initial SAR of silybin: an Hsp90 inhibitor” (Bioorg Med Chem Lett, 2011)
# Calls of active or inactive are those of the source. No cut-off for these calls is given here.
# How the values were obtained:
# SK-BR-3 = test: Antiproliferative activity against estrogen receptor-deficient human SKBR3 cells expressing HER2; assay type: functional
# In short: (§1)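 Cell proliferation assay against SKBr3 (ER-negative, HER2-overexpressing) and MCF-7 (ER-positive) breast cancer cells. Values are mean ± standard deviation of at least two separate experiments, each performed in triplicate.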
# MCF7 = test: Antiproliferative activity against human MCF7 cells expressing estrogen receptor; assay type: functional; in short: as §1
# [1] = target: T1, Heat shock protein HSP90 (Homo sapiens) (UniProt P07900+P08238); test: Inhibition of Hsp90 in human MCF7 cells assessed as Her2 degradation after 24 hrs by Western blot analysis; assay type: cell-based
# In short: (§2)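 MCF-7 breast cancer cells were treated for 24 h with a range of compound concentrations. Cell lysates were probed by Western blot for Her2, Raf, Akt and Hsp90, with actin as a non-client control.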
# [2] = target: T1, Heat shock protein HSP90 (Homo sapiens); test: Inhibition of Hsp90 in human MCF7 cells assessed as Raf degradation after 24 hrs by Western blot analysis; assay type: cell-based; in short: as §2
# [3] = target: T1, Heat shock protein HSP90 (Homo sapiens); test: Inhibition of Hsp90 in human MCF7 cells assessed as Akt degradation after 24 hrs by Western blot analysis; assay type: cell-based; in short: as §2
# [4] = target: T1, Heat shock protein HSP90 (Homo sapiens); test: Inhibition of Hsp90 in human MCF7 cells assessed as degradation after 24 hrs by Western blot analysis
# [5] = target: T1, Heat shock protein HSP90 (Homo sapiens); test: Inhibition of Hsp90 in human MCF7 cells assessed as Her2 degradation at 50 to 1000 uM by Western blot analysis; assay type: cell-based
# [6] = target: T1, Heat shock protein HSP90 (Homo sapiens); test: Inhibition of Hsp90 in human MCF7 cells assessed as Hsp90 degradation at 50 to 1000 uM by Western blot analysis; assay type: cell-based
# [7] = target: T1, Heat shock protein HSP90 (Homo sapiens); test: Inhibition of Hsp90 in human MCF7 cells assessed as Raf degradation at 50 to 1000 uM by Western blot analysis; assay type: cell-based
# [8] = target: T1, Heat shock protein HSP90 (Homo sapiens); test: Inhibition of Hsp90 in human MCF7 cells assessed as Akt degradation at 50 to 1000 uM by Western blot analysis; assay type: cell-based
# [9] = target: T2, Heat shock protein HSP 90 (Oryctolagus cuniculus) (UniProt P11500); test: Inhibition of Hsp90-dependent activation of [35S]-labeled His-tagged […] in rabbit reticulocyte lysate by anti-His-tag pull down assay
# T2 sequence (whole entry): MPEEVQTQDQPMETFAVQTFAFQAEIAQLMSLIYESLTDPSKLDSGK
# [10] = target: T2, Heat shock protein HSP 90 (Oryctolagus cuniculus); test: Inhibition of Hsp90-dependent maturation of [35S]-labeled His-tagged […] in rabbit reticulocyte lysate at 2 mM by anti-His-tag pull down assay
# Oryctolagus cuniculus = species on record: Oryctolagus cuniculus; test: Inhibition of Hsp90/Cdc37 interaction with [35S]-labeled His-tagged […] in rabbit reticulocyte lysate at 2 mM by Western blot analysis
# [11] = target: T2, Heat shock protein HSP 90 (Oryctolagus cuniculus); test: Inhibition of Hsp90-dependent activation of [35S]-labeled His-tagged […] in rabbit reticulocyte lysate at 2 mM by anti-His-tag pull down assay
# [12] = target: T2, Heat shock protein HSP 90 (Oryctolagus cuniculus); settings: 1 ug/ml
# [13] = target: T2, Heat shock protein HSP 90 (Oryctolagus cuniculus); settings: 1 ug/ml; remark: listed apart in the source
SMILES,Activity (SK-BR-3),Activity (MCF7),also measured
COc1cc(C2Oc3cc(C4CC(=O)c5ccccc5O4)ccc3OC2CO)ccc1O (configuration not stated),16.25 µM,13.66 µM,
COc1cc(C2Oc3cc(C4CC(=O)c5c(O)cccc5O4)ccc3OC2CO)ccc1O (configuration not stated),47.73 µM,50.32 µM,
COc1cc(C2Oc3cc([C@H]4Oc5cc(O)cc(O)c5C(=O)[C@@H]4O)ccc3OC2CO)ccc1O (stereo in doubt; 24) [SILIBININ],196.3 µM,196.4 µM,
COc1cc(C2Oc3cc([C@H]4Oc5cc(O)cc(O)c5C(=O)[C@@H]4O)ccc3OC2CO)ccc1O (stereo in doubt) [SILIBININ],197 µM,222.8 µM,
COc1cc(C2Oc3cc(C4CC(=O)c5c(O)cc(O)cc5O4)ccc3OC2CO)ccc1O (configuration not stated),101.2 µM,104.2 µM,
COc1cc(C2Oc3cc(C4Oc5ccccc5C(=O)C4O)ccc3OC2CO)ccc1O (configuration not stated),11.12 µM,13.42 µM,inhibition [1]: Dose-dependent effect; inhibition [2]: Dose-dependent effect; inhibition [3]: Dose-dependent effect; inhibition [4]: Dose-dependent effect
COc1cc(C2Oc3cc(/C=C/C(=O)c4ccc(O)cc4O)ccc3OC2CO)ccc1O (configuration not stated),37.14 µM,16.91 µM,
COc1cc(C2Oc3cc([C@H]4Oc5cc(O)cc(O)c5C(=O)[C@@H]4O)ccc3OC2CO)ccc1O (stereo in doubt),,,inhibition [5]: Active; inhibition [6]: Active; inhibition [7]: Active; inhibition [8]: Active; inhibition [9]: Dose-dependent effect; inhibition [10]: Active; inhibition (Oryctolagus cuniculus): inactive; inhibition [11]: Active
COc1cc(C2Oc3cc(/C=C/C(=O)c4c(O)cccc4O)ccc3OC2CO)ccc1O (configuration not stated),25.03 µM,22.58 µM,
COc1cc(C2Oc3cc(C4Oc5cc(O)ccc5C(=O)C4O)ccc3OC2CO)ccc1O (configuration not stated),16.04 µM,11.92 µM,
COc1cc(C2Oc3cc(/C=C/C(=O)c4cc(O)ccc4O)ccc3OC2CO)ccc1O (configuration not stated),35.84 µM,12.17 µM,
COc1cc(C2Oc3cc(C4CC(=O)c5ccc(O)cc5O4)ccc3OC2CO)ccc1O (configuration not stated),41.91 µM,41.58 µM,
COC1=C2C[C@@H](C)C[C@H](OC)[C@H](O)[C@@H](C)/C=C(\C)[C@H](OC(N)=O)[C@@H](OC)/C=C\C=C(/C)C(=O)NC(=CC1=O)C2=O,,,inhibition [12]: Active; inhibition [13]: Active
O=C1c2c(O)cc(O)cc2OC(c2ccc3c(c2)OC(c2ccc(O)cc2)C(CO)O3)C1O (configuration not stated),210.6 µM,138.7 µM,
COc1cc(C2Oc3cc(/C=C/C(=O)c4c(O)cc(O)cc4O)ccc3OC2CO)ccc1O (configuration not stated),111.4 µM,109.3 µM,
COc1cc(C2Oc3cc(C4Oc5cccc(O)c5C(=O)C4O)ccc3OC2CO)ccc1O (configuration not stated),11.9 µM,17.66 µM,
COc1cc(C2Oc3cc(C4Oc5ccc(O)cc5C(=O)C4O)ccc3OC2CO)ccc1O (configuration not stated),13.41 µM,17.8 µM,
COc1cc(C2Oc3cc(C4CC(=O)c5cc(O)ccc5O4)ccc3OC2CO)ccc1O (configuration not stated),15.63 µM,15.62 µM,inhibition [1]: Dose-dependent effect; inhibition [2]: Dose-dependent effect; inhibition [3]: Dose-dependent effect; inhibition [4]: Dose-dependent effect
COc1cc(C2Oc3cc(/C=C/C(=O)c4ccccc4O)ccc3OC2CO)ccc1O (configuration not stated),19.87 µM,12.07 µM,
